In ChEMBL document CHEMBL1687805, “Colistin resistance in Acinetobacter baumannii is mediated by complete loss of lipopolysaccharide production” (2010):
In brackets after ≈: the same amount, converted by molar mass.

Columns and labels:
Assay type in all cases: functional
Acinetobacter baumannii [1] = assay: Antibacterial activity against colistin-resistant Acinetobacter baumannii ATCC 19606R harboring empty plasmid pWH1266 by broth microdilution method
How it was run: (§1)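 Broth microdilution MIC in cation-adjusted Mueller-Hinton broth following the CLSI protocol, read in μg/ml. Strains were kept on Mueller-Hinton agar and cultured at 37°C. 19606R was selected directly on 10 μg/ml colistin and maintained with it. The pWH1266 or pAL840 transformants of 19606R were introduced by electroporation and selected on 100 μg/ml ampicillin.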

Acinetobacter baumannii [2] = assay: Antibacterial activity against colistin-resistant Acinetobacter baumannii ATCC 19606R exhibiting complete loss of lipopolysaccharide production by broth microdilution method; how it was run: as §1
Acinetobacter baumannii [3] = assay: Antibacterial activity against Acinetobacter baumannii ATCC 19606 by broth microdilution method; how it was run: as §1
Acinetobacter baumannii [4] = assay: Antibacterial activity against colistin-resistant Acinetobacter baumannii ATCC 19606R harboring pAL840 plasmid encoding intact lpxA gene by broth microdilution method; how it was run: as §1

Molecule: CC[C@H]1OC(=O)[C@H](C)[C@@H](O[C@H]2C[C@@](C)(OC)[C@@H](O)[C@H](C)O2)[C@H](C)[C@@H](O[C@@H]2O[C@H](C)C[C@H](N(C)C)[C@H]2O)[C@](C)(O)C[C@@H](C)CN(C)[C@H](C)[C@@H](O)[C@]1(C)O [AZITHROMYCIN]
- MIC (Acinetobacter baumannii [1]): 2 µg/mL (≈ 2.67 µM)
- MIC (Acinetobacter baumannii [2]): 2 µg/mL (≈ 2.67 µM)
- MIC (Acinetobacter baumannii [3]): 64 µg/mL (≈ 85.4 µM)
- MIC (Acinetobacter baumannii [4]): 64 µg/mL (≈ 85.4 µM)

Molecule: CO/N=C(\C(=O)N[C@@H]1C(=O)N2C(C(=O)[O-])=C(C[N+]3(C)CCCC3)CS[C@H]12)c1csc(N)n1
- MIC (Acinetobacter baumannii [1]): 0.125 µg/mL (≈ 0.26 µM)
- MIC (Acinetobacter baumannii [2]): 0.125 µg/mL (≈ 0.26 µM)
- MIC (Acinetobacter baumannii [3]): 16 µg/mL (≈ 33.3 µM)
- MIC (Acinetobacter baumannii [4]): 16 µg/mL (≈ 33.3 µM)

Molecule: POLYMYXIN B
- MIC (Acinetobacter baumannii [1]): > 128 µg/mL
- MIC (Acinetobacter baumannii [2]): > 128 µg/mL
- MIC (Acinetobacter baumannii [3]): 0.5 µg/mL
- MIC (Acinetobacter baumannii [4]): 0.5 µg/mL
